ChEMBL document CHEMBL1122632, “Synthesis and antitumor activity of cis-dichloroplatinum (II)-N-aminated nucleoside complexes” (J Med Chem, 1984)
≈ marks a conversion by molar mass, not a printed value. Where “and” joins values, the source holds several entries; their conditions need not be identical. Equal values may be shown once.

Key:
L1210 [1] = test: Ratio of median survival time of the mice bearing L1210 cells in treated(T) vs. control(C) at a dose of 114 mg/kg x 2 days; format: functional, Mus musculus
Procedure, shortened: (§1)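 (BALB/c x DBA/2)F1 mice, 20 g, implanted ip with 10^4 L1210 cells. Test samples in saline (0.2 mL) given ip on days 1 and 5 after tumor inoculation; doses above 100 mg/kg homogenized with Nikkol (7 times by weight) as vehicle. Activity from median survival time of treated group versus control group (T/C).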

L1210 [2] = test: Ratio of median survival time of the mice bearing L1210 cells in treated(T) vs. control(C) at a dose of 2 mg/kg x 2 days; format: functional, Mus musculus; procedure, shortened: as §1
L1210 [3] = test: In vitro inhibitory effect on growth of L1210 cells; (10E-6); format: functional, cell-based; conditions: Mus musculus
Procedure, shortened: (§2)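 L1210 cells (10^5 in 1 mL) were grown in RPMI 1640 with 10% FCS and kanamycin, at 37 °C in CO2, for 48 h. Compounds were heated at 110 °C for 8 h, dissolved in medium and tested at ≥6 concentrations. Viability was scored by 0.17% Trypan blue exclusion against drug-free controls. IC50 was the concentration halving living cell number, taken from the log-probit dose-response curve.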

L1210 [4] = test: In vitro inhibition of L1210 (murine leukemia) cell growth.; format: functional, cell-based, Mus musculus; conditions: Mus musculus, L1210; read-out: IC50; procedure, shortened: as §2
L1210 [5] = test: Median survival time (MST) of mice bearing L1210 cells was determined at a dose of 114 mg/kg x 2 days administered ip.; format: functional, Mus musculus; procedure, shortened: as §1
L1210 [6] = test: Median survival time (MST) of mice bearing L1210 cells was determined at a dose of 2 mg/kg x 2 days administered ip.; format: functional, Mus musculus; procedure, shortened: as §1
L1210 [7] = test: Ratio of median survival time of the mice bearing L1210 cells in treated(T) vs. control(C) at a dose of 112 mg/kg x 2 days; format: functional, Mus musculus; procedure, shortened: as §1
L1210 [8] = test: Ratio of median survival time of the mice bearing L1210 cells in treated(T) vs. control(C) at a dose of 30 mg/kg x 2 days; format: functional, Mus musculus; procedure, shortened: as §1
L1210 [9] = test: In vitro inhibitory effect on growth of L1210 cells; 1.5*10e-3; format: functional, cell-based; conditions: Mus musculus; procedure, shortened: as §2
L1210 [10] = test: Median survival time (MST) of mice bearing L1210 cells was determined at a dose of 59 mg/kg x 2 days administered ip; Toxic.; format: functional, organism-based; parameters: dose 59 mg/kg; conditions: Mus musculus
Procedure, shortened: (§3)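 (BALB/c × DBA/2)F1 mice (20 g) were implanted ip with 10^4 L1210 cells. Compounds in saline (0.2 mL) were given ip on days 1 and 5; doses above 100 mg/kg were homogenized with Nikkol (7× by weight). Activity was scored as median survival time of treated mice and expressed as T/C, the ratio of treated to control median survival time.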

L1210 [11] = test: Median survival time (MST) of mice bearing L1210 cells was determined at a dose of 2 mg/kg x 2 days administered ip; Toxic.; format: functional, organism-based; parameters: dose 2 mg/kg; conditions: Mus musculus; procedure, shortened: as §3
L1210 [12] = test: Median survival time (MST) of mice bearing L1210 cells was determined at a dose of 300 mg/kg x 2 days administered ip; Toxic; format: functional, organism-based; parameters: dose 300 mg/kg; conditions: Mus musculus; procedure, shortened: as §3
L1210 [13] = test: Ratio of median survival time of the mice bearing L1210 cells in treated(T) vs. control(C) at a dose of 10 mg/kg x 2 days; format: functional, organism-based; parameters: dose 10 mg/kg; conditions: Mus musculus; procedure, shortened: as §3
L1210 [14] = test: Ratio of median survival time of the mice bearing L1210 cells in treated(T) vs. control(C) at a dose of 100 mg/kg x 2 days; format: functional, organism-based; parameters: dose 100 mg/kg; conditions: Mus musculus; procedure, shortened: as §3
L1210 [15] = test: Ratio of median survival time of the mice bearing L1210 cells in treated(T) vs. control(C) at a dose of 200 mg/kg x 2 days; format: functional, organism-based; parameters: dose 200 mg/kg; conditions: Mus musculus; procedure, shortened: as §3
L1210 [16] = test: Ratio of median survival time of the mice bearing L1210 cells in treated(T) vs. control(C) at a dose of 25 mg/kg x 2 days; format: functional, organism-based; parameters: dose 25 mg/kg; conditions: Mus musculus; procedure, shortened: as §3
L1210 [17] = test: Ratio of median survival time of the mice bearing L1210 cells in treated(T) vs. control(C) at a dose of 50 mg/kg x 2 days; format: functional, organism-based; parameters: dose 50 mg/kg; conditions: Mus musculus; procedure, shortened: as §3
L1210 [18] = test: Median survival time (MST) of mice bearing L1210 cells was determined at a dose of 50 mg/kg x 2 days administered ip.; format: functional, organism-based; parameters: dose 50 mg/kg; conditions: Mus musculus; procedure, shortened: as §3
L1210 [19] = test: Median survival time (MST) of mice bearing L1210 cells was determined at a dose of 25 mg/kg x 2 days administered ip.; format: functional, organism-based; parameters: dose 25 mg/kg; conditions: Mus musculus; procedure, shortened: as §3
L1210 [20] = test: Median survival time (MST) of mice bearing L1210 cells was determined at a dose of 100 mg/kg x 2 days administered ip.; format: functional, organism-based; parameters: dose 100 mg/kg; conditions: Mus musculus; procedure, shortened: as §3
L1210 [21] = test: Median survival time (MST) of mice bearing L1210 cells was determined at a dose of 200 mg/kg x 2 days administered ip.; format: functional, organism-based; parameters: dose 200 mg/kg; conditions: Mus musculus; procedure, shortened: as §3
L1210 [22] = test: Median survival time (MST) of mice bearing L1210 cells was determined at a dose of 10 mg/kg x 2 days administered ip.; format: functional, organism-based; parameters: dose 10 mg/kg; conditions: Mus musculus; procedure, shortened: as §3
Mus musculus [23] = test: Blood urea nitrogen values in ICR mice after intraperitoneal administration at an equivalent molar dose of the LD50 of […](13 mg/kg) on day 3; format: functional, organism-based
Procedure, shortened: (§4)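 ICR mice (25-30 weeks, 39 ± 4 g), 5-6 per group, given one ip dose of 0.043 mmol/kg, equimolar to 13 mg/kg cis-DDP. On days 3, 6 and 9, blood was drawn from the heart under ether anesthesia and stored frozen. BUN was measured later by a modified urease indophenol method. Results are mean ± SD, mg/100 mL blood, compared with untreated controls.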

Mus musculus [24] = test: Blood urea nitrogen values in ICR mice after intraperitoneal administration at an equivalent molar dose of the LD50 of […](13 mg/kg) on day 6; format: functional, organism-based; procedure, shortened: as §4
Mus musculus [25] = test: Blood urea nitrogen values in ICR mice after intraperitoneal administration at an equivalent molar dose of the LD50 of […](13 mg/kg) on day 9; format: functional, organism-based; procedure, shortened: as §4
Mus musculus [26] = test: Effect on body weight in ICR mice was determined after intraperitoneal administration on day 3; format: functional, organism-based
Procedure, shortened: (§5)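 ICR mice (25-30 weeks, 39 ± 4 g), 5-6 per group, given one ip dose of 0.043 mmol/kg, equimolar to 13 mg/kg cis-DDP. Body and kidney weights were taken on days 3, 6 and 9 and compared with untreated controls. Weights are paired, mean ± SD.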

Mus musculus [27] = test: Effect on body weight in ICR mice was determined after intraperitoneal administration on day 6; format: functional, organism-based; procedure, shortened: as §5
Mus musculus [28] = test: Effect on body weight in ICR mice was determined after intraperitoneal administration on day 9; format: functional, organism-based; procedure, shortened: as §5
Mus musculus [29] = test: Effect on kidney weight in ICR mice was determined after intraperitoneal administration on day 3; format: functional, organism-based; procedure, shortened: as §5
Mus musculus [30] = test: Effect on kidney weight in ICR mice was determined after intraperitoneal administration on day 6; format: functional, organism-based; procedure, shortened: as §5
Mus musculus [31] = test: Effect on kidney weight in ICR mice was determined after intraperitoneal administration on day 9; format: functional, organism-based; procedure, shortened: as §5
L1210 [32] = test: Median survival time (MST) of mice bearing L1210 cells was determined at a dose of 115 mg/kg x 2 days administered ip; Toxic.; format: functional, organism-based; parameters: dose 115 mg/kg; conditions: Mus musculus; procedure, shortened: as §3

## N=c1c2ccn(C3O[C@H](CO)[C@@H](O)[C@H]3O)c2ncn1N (stereo partly drawn)
L1210 [1]
  T/C: 95%
L1210 [2]
  T/C: 110%
L1210 [3]
  IC50: 8.5 µM
L1210 [4]
  IC50: 2.7 µg/mL (≈ 9.6 µM)
L1210 [5]
  MST: 9.5 days
L1210 [6]
  MST: 11 days

## N=c1ccn([C@@H]2O[C@H](CO)[C@@H](O)[C@H]2O)c(=O)n1N
L1210 [4]
  IC50: 400 µg/mL and 1.36 mM

## N=c1ccn([C@@H]2O[C@H](CO)[C@@H](O)[C@@H]2O)c(=O)n1N
L1210 [7]
  T/C: 100%
L1210 [8]
  T/C: 95%
L1210 [9]
  IC50: 1530 µM
L1210 [4]
  IC50: 45 µg/mL (≈ 174 µM)
L1210 [5]
  MST: 10 days
L1210 [6]
  MST: 9.5 days

## N=c1ccn([C@H]2C[C@H](O)[C@@H](CO)O2)c(=O)n1N
L1210 [4]
  IC50: 2000 µg/mL and 7.18 mM

## 3-amino-2'-deoxycytidine hydrochloridecis-DDP
L1210 [10]
  MST: Toxic
L1210 [11]
  MST: Toxic

## 3-amino-2'-deoxycytidine-dichloroplatinum (II)
L1210 [12]
  MST: Toxic
L1210 [13]
  T/C: 125%
L1210 [14]
  T/C: 181%
L1210 [15]
  T/C: 106%
L1210 [16]
  T/C: 131%
L1210 [17]
  T/C: 162%
L1210 [18]
  MST: 13 days
L1210 [19]
  MST: 10.5 days
L1210 [20]
  MST: 14.5 days
L1210 [21]
  MST: 8.5 days
L1210 [22]
  MST: 10 days
Mus musculus [23]
  Blood urea nitrogen: 27.2 mg 100ml-1
Mus musculus [24]
  Blood urea nitrogen: 28 mg 100ml-1
Mus musculus [25]
  Blood urea nitrogen: 26 mg 100ml-1
Mus musculus [26]
  Body weight: 38.3
Mus musculus [27]
  Body weight: 39.3
Mus musculus [28]
  Body weight: 35.5
Mus musculus [29]
  Kidney weight: 626
Mus musculus [30]
  Kidney weight: 654
Mus musculus [31]
  Kidney weight: 634

## 3-amino-cytidine hydrochloridecis-DDP
L1210 [32]
  MST: Toxic
L1210 [11]
  MST: Toxic
